Test results taken from PMC2668526 (Bioorganic & medicinal chemistry, 2008).
“And” between values parts separate entries of the source, which are not always exact repeats. Equal entries are not always repeated. Where two headings read alike, the source gives them in different places. Where a SMILES comes first, the peptide text is derived from it. The star is where a group is joined. ClAc = O=C(CCl)*; NHOH = ON*

Assays:
rat PAM [1] = target: T1, rat PAM (Rattus norvegicus, UniProt P14925); experiment: Steady-state kinetics of rat bifunctional PAM substrates; conditions: for (V/K)app as percent of the corresponding glycine substrate: D-alanine substrate vs. corresponding glycine substrate; for (V/K)app / Km: O2 consumption, 5.0 mM ascorbate, pH 6.0, 37 °C; for Km: read-out: KM,app; for Rel. (V/K)app: relative to hippuric acid = 1.0
T1 sequence (P14925 36-715 isoform P14925-2 limits assumed): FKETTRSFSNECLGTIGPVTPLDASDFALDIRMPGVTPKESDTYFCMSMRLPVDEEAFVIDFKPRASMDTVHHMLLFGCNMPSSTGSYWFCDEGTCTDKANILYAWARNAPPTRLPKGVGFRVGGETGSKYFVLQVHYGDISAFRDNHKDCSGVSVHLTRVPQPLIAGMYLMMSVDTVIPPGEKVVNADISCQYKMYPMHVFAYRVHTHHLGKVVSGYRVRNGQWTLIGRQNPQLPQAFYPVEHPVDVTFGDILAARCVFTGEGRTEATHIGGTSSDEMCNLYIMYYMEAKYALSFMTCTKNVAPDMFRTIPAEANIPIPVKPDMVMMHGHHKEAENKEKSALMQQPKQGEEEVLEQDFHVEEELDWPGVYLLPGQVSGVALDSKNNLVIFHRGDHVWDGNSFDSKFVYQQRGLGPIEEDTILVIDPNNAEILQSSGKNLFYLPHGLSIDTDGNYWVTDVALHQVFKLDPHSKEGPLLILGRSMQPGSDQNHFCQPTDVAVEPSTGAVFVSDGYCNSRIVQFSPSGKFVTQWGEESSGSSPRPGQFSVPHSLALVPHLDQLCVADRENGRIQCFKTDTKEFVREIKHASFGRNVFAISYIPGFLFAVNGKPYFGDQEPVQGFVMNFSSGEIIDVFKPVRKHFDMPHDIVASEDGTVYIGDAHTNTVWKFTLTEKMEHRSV

DU 145 cells = experiment: Growth of human prostate DU 145 cells; assay type: cell-based; conditions: for antiproliferative concentration relative to Ki,s for PHM: DU 145 cells vs. in vitro Ki,s
Outline: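 DU 145 cells in EMEM (Earle's salts, 2 mM glutamine, 1.0 mM pyruvate, 0.1 mM amino acids, 10% FBS, penicillin/streptomycin). Grown to 80% confluency, trypsinized, seeded at 50,000 cells/well, adhered 24 h. Medium then replaced with or without test compound; 10 μM 4-HPR as positive control. Counted at 8, 24, 48, 72, 96 h: PBS wash, trypsin/EDTA detachment, Trypan blue, hemacytometer viable/non-viable count.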

PHM = conditions: cited from earlier work; for Km: read-out: KM,app
B. germanica PHM = B. germanica PHM inhibition; assay type: biochemical, Blatella germanica; conditions: for RatKi,s/InsectKi,s: ratio rat PAM Ki,s to B. germanica PHM Ki,s; for Ki: read-out: Ki,s vs. B. germanica PHM, N-dansyl-Tyr-Val-Gly amidation
rat PAM [2] = target: T1, rat PAM; experiment: Bifunctional rat PAM inhibition; assay type: biochemical
PAL activity of rat PAM = PAL activity of rat PAM (Rattus norvegicus, UniProt P14925); experiment: Inhibition of PAL activity; assay type: biochemical; conditions: read-out: inhibition of PAL activity
Outline: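 Recombinant type A rat medullary thyroid carcinoma PAM (1.5–3.0 μg) started reactions at 37.0 °C. Buffer: 100 mM MES/NaOH pH 6.0, 30 mM NaCl, 1% ethanol, 0.001% Triton X-100. Substrate: 2.0 mM (R,S)-α-hydroxyhippuric acid, with 0 or 750 μM test compound. No-enzyme blank included. TFA quench at 20 min. Glyoxylate measured spectrophotometrically against a standard curve.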

[3] = Ki,s, rat PAM, absence of DMSO, competitive inhibition assumed

C[C@@H](NC(=O)OCc1ccccc1)C(=O)O [compound 53, CBZ-D-alanine]
(V/K)app as percent of the corresponding glycine substrate (rat PAM [1]): 0.05–0.3%

CC(=O)N[C@H](C)C(=O)O [compound 51, Acetyl-D-alanine]
(V/K)app as percent of the corresponding glycine substrate (rat PAM [1]): 0.05–0.3%

CC1=C(/C=C/C(C)=C/C=C/C(C)=C/C(=O)Nc2ccc(O)cc2)C(C)(C)CCC1 [4-HPR, N-(4-hydroxyphenyl) retinamide, reference compound]
effect on cell growth (positive control) (DU 145 cells; DU 145 cells, 10 μM, 48 hr): completely eliminates cell growth

methyl ester of N-dansyl-Tyr-Val-Gly
Ki (PHM; read-out: Ki,s, ref 20a): 54 µM

3-Indolylacetylglycine [compound 24]
(V/K)app (rat PAM [1]): (2.5 ± 0.1) × 10^3 M^−1 s^−1

O=C(O)CSC(=S)Nc1ccccc1 [compound 61, S-(Phenylthiocarbamoyl)thioglycolic acid]
RatKi,s/InsectKi,s (B. germanica PHM): 1.6 | Ki (B. germanica PHM): 5.4 ± 0.3 µM | Ki (rat PAM [2]; [3]): 8.6 ± 1.4 µM | inhibition at 750 µM (PAL activity of rat PAM): ~40%

O=C(O)CNC(=O)CNC(=O)CCl [compound 34, Chloroacetyl-Gly-Gly] (ClAc-Gly-Gly-OH)
(V/K)app (rat PAM [1]): (2.1± 0.1) × 10^4 M^−1 s^−1 | Km (rat PAM [1]): 420 ± 30 µM

2-Propylmercaptoacetylglycine [compound 29]
(V/K)app (rat PAM [1]): (8.2 ± 0.3) × 10^3 M^−1 s^−1 | Km (rat PAM [1]): 220 ± 10 µM | Rel. (V/K)app (rat PAM [1]): 1.3

O=C(N[C@H](CO)C(=O)O)c1ccccc1 [compound 76, N-(Benzoyl)-D-serine]
Ki (rat PAM [2]; [3]): 1500 µM

O=C(O)CSC(=S)c1ccccc1 [compound 64, S-(Thiobenzoyl)thioglycolic acid]
Ki (B. germanica PHM): 92 ± 10 µM | Ki (rat PAM [2]; Ki,s, rat PAM, […] DMSO): 49 µM | Ki (rat PAM [2]; [3]): 39 ± 5 µM

O=C(O)CCSC(=S)Nc1ccccc1 [compound 56, S-(Phenylthiocarbamoyl)-3-mercaptopropionic acid]
RatKi,s/InsectKi,s (B. germanica PHM): 0.47 | Ki (B. germanica PHM): 5.5 ± 0.8 µM | Ki (rat PAM [2]; [3]): 2.6 ± 0.7 µM

Cc1ccc(C(=S)SCC(=O)O)cc1 [compound 57, S-(4-Methylthiobenzoyl)thioglycolic acid]
RatKi,s/InsectKi,s (B. germanica PHM): 0.25 | Ki (B. germanica PHM): 14 ± 1 µM | Ki (rat PAM [2]; [3]): 3.5 ± 0.4 µM | antiproliferative concentration relative to Ki,s for PHM (DU 145 cells): 60–300 fold

O=C(O)CONC(=O)c1ccccc1 [compound 73, O-Benzamidoglycolic acid]
Ki (rat PAM [2]; [3]): 1000 µM

O=C(O)CSc1ccccc1 [compound 72, S-Phenylmercaptoacetic Acid]
RatKi,s/InsectKi,s (B. germanica PHM): 6.9 | Ki (B. germanica PHM): 56 ± 6 µM | Ki (rat PAM [2]; [3]): 380 ± 40 µM

O=C(NO)c1ccccc1O [compound 71, Salicylhydroxamic acid]
Ki (rat PAM [2]; [3]): 300 ± 20 µM

O=C(O)CSC(=S)Cc1ccccc1 [compound 60, S-(2-Phenylthioacetyl)thioglycolic acid]
RatKi,s/InsectKi,s (B. germanica PHM): 2.1 | Ki (B. germanica PHM): 3.6 ± 0.6 µM | Ki (rat PAM [2]; Ki,s, rat PAM, […] DMSO): 13 µM | Ki (rat PAM [2]; [3]): 7.9 ± 2.8 µM | antiproliferative concentration relative to Ki,s for PHM (DU 145 cells): ~ 60 fold and 60–300 fold | concentration showing significant anti-proliferative effects (DU 145 cells; DU 145 cells, Fig. 2): > 500 µM

O=C(O)CNC(=S)Nc1ccccc1 [compound 69, N-Phenylthiohydantoic acid]
Ki (rat PAM [2]; Ki,s, rat PAM, […] DMSO): 110 ± 20 µM

CC(C#N)(CCC(=O)O)SC(=S)c1ccccc1 (stereo not drawn) [compound 58, S-(Thiobenzoyl)-4-mercapto-4-cyanopentanoic acid]
Ki (rat PAM [2]; [3]): 5.7 ± 0.4 µM

NCC(=O)NNC(=O)OCc1ccccc1 [compound 78, (CBZ-hydrazido)glycine]
Ki (rat PAM [2]; [3]): 7900 µM

O=C(NC(CSC(=O)c1ccccc1)C(=O)O)c1ccccc1 (stereo in doubt) [compound 68, N,S-Dibenzoyl-L-cysteine]
Ki (rat PAM [2]; [3]): 69 ± 7 µM

2-Pyridylmercaptoacetylglycine [compound 47]
(V/K)app (rat PAM [1]): (8.3 ± 0.7) × 10^4 M^−1 s^−1 | Km (rat PAM [1]): 36 ± 4 µM | Rel. (V/K)app (rat PAM [1]): 13

C[C@@H](NC(=O)c1ccccc1)C(=O)O [compound 52, Benzoyl-D-alanine]
(V/K)app as percent of the corresponding glycine substrate (rat PAM [1]): 0.05–0.3%

O=C(O)COC(=O)Nc1ccccc1 [compound 65, O-(Phenylcarbamoyl)glycolic acid]
Ki (rat PAM [2]; [3]): 54 ± 4 µM

CC(C)C[C@H](NC(=O)[C@@H]1CCCN1)C(=O)NCC(=O)NO [compound 74, Pro-Leu-Gly hydroxamic acid] (H-Pro-Leu-Gly-{NHOH})
Ki (rat PAM [2]; [3]): 1000 µM

O=C(O)CNC(=O)CCCCCCCc1ccccc1 [compound 46, 8-Phenyloctanoylglycine]
(V/K)app lower than that of 6-phenylhexanoylglycine 50 (rat PAM [1]): ~ 2.5 fold

O=C(O)CSC(=S)CCc1ccccc1 [compound 62, S-(3-Phenylthiopropionyl)thioglycolic acid]
RatKi,s/InsectKi,s (B. germanica PHM): 11 | Ki (B. germanica PHM): 0.87 ± 0.11 µM | Ki (rat PAM [2]; Ki,s, rat PAM, […] DMSO): 30 µM | Ki (rat PAM [2]; [3]): 9.4 ± 0.8 µM

CCCCCCCCCCCC(=S)SCC(=O)O [compound 55, S-(Thiolauroyl)thioglycolic acid]
Ki (rat PAM [2]; [3]): 0.54 ± 0.05 µM

CCOC(=O)CSC(=S)c1ccc(C)cc1 [compound 70, S-(4-Methylthiobenzoyl)thioglycolic acid ethyl ester]
Ki (rat PAM [2]; [3]): 110 ± 10 µM

CC(NC(=S)c1ccccc1)C(=O)O (stereo not drawn) [compound 59, N-(Thiobenzoyl)-(D,L)-alanine]
Ki (rat PAM [2]; [3]): 7.2 ± 0.9 µM

O=C(NCC[C@H](O)C(=O)O)OCc1ccccc1 [compound 75, (S)-N-CBZ-4-amino-2-hydroxybutyric acid]
Ki (rat PAM [2]; [3]): 1400 µM

N[C@@H](CCC(=O)N[C@@H](CS)C(=O)NCC(=O)O)C(=O)O [glutathione]
Km (PHM): 130 µM

O=C(O)CNC(=O)CCCCCc1ccccc1 [compound 50, 6-Phenylhexanoylglycine]
increase of (V/K)app over hippurate 1 (rat PAM [1]): ~ 30 fold | ratio of (V/K)app to that of 3-(2-furyl)acryloylglycine 26 (rat PAM [1]): about 70

CC(SC(=S)c1ccccc1)C(=O)O (racemic) [compound 66, S-(Thiobenzoyl)-(R,S)-thiolactic acid]
Ki (rat PAM [2]; [3]): 58 ± 9 µM

O=C(NCP(=O)(O)O)c1cccnc1 [compound 80, (Nicotinamidomethyl)phosphonic acid]
Ki (rat PAM [2]): > 75000 µM | inhibition of PHM (O2 consumption) (rat PAM [2]; 28 mM compound, 200 μM N-octanoylglycine as substrate): no inhibition

O=C(O)CNC(=O)c1ccccc1O [salicylurate]
Km (PHM; ref 23b): 860 µM

O=C(O)CNCc1ccccc1 [compound 79, N-Benzylglycine]
Ki (rat PAM [2]; [3]): 18000 µM
